Measured values as given in ChEMBL document CHEMBL3108759, “Scaffold ranking and positional scanning utilized in the discovery of nAChR-selective compounds suitable for optimization studies” (J Med Chem, 2013).
pIC50, pKi: −log10 of the molar value. Calls of active or inactive are those of the source. The calls are words filed in the database; no cut-off is given here.

Tests used:
HEK293 = experiment: Selectivity ratio for rat alpha3beta4 nAChR transfected in HEK293 cells to rat alpha4beta2 nAChR transfected in HEK293 cells; assay type: cell-based
Rattus norvegicus = species: Rattus norvegicus; experiment: Selectivity ratio of Ki for rat alpha3beta4 nAChR to Ki for rat alpha4beta2 nAChR
Summary of the method: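 Selectivity was calculated from [3H]epibatidine-binding Ki values as (Ki α3β4 − Ki α4β2)/Ki α4β2.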

[1] = biological target: T1, Neuronal acetylcholine receptor; alpha4/beta2 (Rattus norvegicus, UniProt P09483+P12390); experiment: Antagonist activity at rat alpha4beta2 nAChR transfected in HEK293 cells after 10 mins by fluorescence assay in presence of nicotine; assay type: cell-based
T1 sequence (P09483 whole entry): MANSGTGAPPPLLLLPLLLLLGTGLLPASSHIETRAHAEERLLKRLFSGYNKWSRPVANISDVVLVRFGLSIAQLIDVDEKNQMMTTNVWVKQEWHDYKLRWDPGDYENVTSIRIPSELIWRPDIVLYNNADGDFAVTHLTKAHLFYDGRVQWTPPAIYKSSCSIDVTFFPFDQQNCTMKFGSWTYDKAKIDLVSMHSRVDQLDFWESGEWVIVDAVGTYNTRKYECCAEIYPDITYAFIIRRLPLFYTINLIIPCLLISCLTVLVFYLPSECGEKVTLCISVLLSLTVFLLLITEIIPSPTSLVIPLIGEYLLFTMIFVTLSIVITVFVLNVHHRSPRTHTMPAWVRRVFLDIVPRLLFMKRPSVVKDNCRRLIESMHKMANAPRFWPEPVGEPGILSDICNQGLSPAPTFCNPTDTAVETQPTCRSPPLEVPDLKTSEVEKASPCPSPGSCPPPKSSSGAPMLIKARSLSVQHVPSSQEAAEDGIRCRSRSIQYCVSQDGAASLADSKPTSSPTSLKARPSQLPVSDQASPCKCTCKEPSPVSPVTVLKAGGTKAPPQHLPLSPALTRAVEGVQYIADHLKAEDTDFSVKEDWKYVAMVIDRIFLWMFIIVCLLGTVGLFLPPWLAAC
T1 sequence (P12390 whole entry): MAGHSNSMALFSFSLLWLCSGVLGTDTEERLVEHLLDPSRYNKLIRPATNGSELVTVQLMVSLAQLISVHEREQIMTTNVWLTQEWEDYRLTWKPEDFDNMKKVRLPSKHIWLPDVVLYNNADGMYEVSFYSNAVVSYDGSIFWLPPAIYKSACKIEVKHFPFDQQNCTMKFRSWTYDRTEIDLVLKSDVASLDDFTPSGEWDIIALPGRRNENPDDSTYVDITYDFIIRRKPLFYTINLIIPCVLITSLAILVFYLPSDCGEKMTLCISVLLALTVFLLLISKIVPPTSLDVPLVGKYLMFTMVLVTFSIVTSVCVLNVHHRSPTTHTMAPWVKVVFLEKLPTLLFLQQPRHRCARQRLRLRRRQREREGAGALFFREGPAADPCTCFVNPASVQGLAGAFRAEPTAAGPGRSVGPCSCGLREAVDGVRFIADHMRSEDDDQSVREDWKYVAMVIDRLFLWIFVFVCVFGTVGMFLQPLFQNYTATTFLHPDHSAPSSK
Summary of the method: (§1)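 Transfected HEK cells were seeded at 4000/well the day before and loaded with blue membrane-potential dye in HBSS/20 mM HEPES pH 7.4 at 37 °C for 20 min. […] Fluorescence (ex 530, em 550–580) was recorded every 3 s for 120 s on a FlexStation.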

[2] = biological target: T1, Neuronal acetylcholine receptor; alpha4/beta2; experiment: Displacement of [3H]epibatidine from rat alpha4beta2 nAChR transfected in HEK293 cells after 2 hrs by beta-plate counting analysis; assay type: cell-based
Summary of the method: (§2)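 Cell lines KXα3β4R2 and KXα4β2R2 (rat receptors) were used. Membranes were prepared by homogenizing cells in 50 mM Tris pH 7.4 and centrifuging twice at 20000g. They were incubated 2 h at room temperature with 0.3 nM [3H]epibatidine plus test sample, then filtered on PEI-soaked glass fiber and counted. Nonspecific binding was defined by 1 µM AT-1001 or 0.1 µM epibatidine. Ki was obtained by Cheng–Prusoff; runs were in triplicate, at least twice.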

[3] = biological target: Neuronal acetylcholine receptor; alpha3/beta4 (Rattus norvegicus, UniProt P04757+P12392); experiment: Displacement of [3H]epibatidine from rat alpha3beta4 nAChR transfected in HEK293 cells after 2 hrs by beta-plate counting analysis; assay type: cell-based; summary of the method: as §2
Sequence of Neuronal acetylcholine receptor; alpha3/beta4 (P04757 whole entry): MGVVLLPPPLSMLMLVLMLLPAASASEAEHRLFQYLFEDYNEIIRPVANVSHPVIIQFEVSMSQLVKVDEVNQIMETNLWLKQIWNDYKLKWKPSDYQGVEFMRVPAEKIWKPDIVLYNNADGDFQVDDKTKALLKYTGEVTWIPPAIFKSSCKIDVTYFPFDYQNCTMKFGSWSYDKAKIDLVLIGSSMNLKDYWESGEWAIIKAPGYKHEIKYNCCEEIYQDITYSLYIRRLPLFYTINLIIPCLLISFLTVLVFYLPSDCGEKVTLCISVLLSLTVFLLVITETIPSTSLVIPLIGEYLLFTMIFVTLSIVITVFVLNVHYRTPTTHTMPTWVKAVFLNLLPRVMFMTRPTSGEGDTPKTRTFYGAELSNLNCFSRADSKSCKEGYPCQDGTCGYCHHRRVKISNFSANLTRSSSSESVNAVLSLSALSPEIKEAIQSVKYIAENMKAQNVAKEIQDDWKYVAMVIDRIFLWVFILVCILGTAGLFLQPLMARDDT
Sequence of Neuronal acetylcholine receptor; alpha3/beta4 (P12392 whole entry): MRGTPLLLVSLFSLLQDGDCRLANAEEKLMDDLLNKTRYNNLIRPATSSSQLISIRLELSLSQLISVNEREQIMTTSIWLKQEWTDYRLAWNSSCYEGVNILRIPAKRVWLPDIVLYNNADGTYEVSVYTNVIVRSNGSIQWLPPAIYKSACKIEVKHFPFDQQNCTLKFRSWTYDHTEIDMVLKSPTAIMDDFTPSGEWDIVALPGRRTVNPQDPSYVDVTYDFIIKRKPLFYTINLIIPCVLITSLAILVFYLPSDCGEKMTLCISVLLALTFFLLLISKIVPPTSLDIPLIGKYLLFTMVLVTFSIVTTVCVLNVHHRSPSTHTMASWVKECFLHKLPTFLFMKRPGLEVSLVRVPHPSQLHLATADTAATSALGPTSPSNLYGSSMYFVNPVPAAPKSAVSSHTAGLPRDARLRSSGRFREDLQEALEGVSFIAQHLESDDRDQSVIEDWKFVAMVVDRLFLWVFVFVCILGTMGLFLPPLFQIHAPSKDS

[4] = biological target: T2, Neuronal acetylcholine receptor; alpha4/beta2 (Rattus norvegicus) (UniProt P09483+P12390); experiment: Noncompetitive inhibition of nicotine-induced rat alpha4beta2 nAChR transfected in HEK293 cells assessed as stimulation of membrane potential at 3 uM after 10 mins by fluorescence assay; assay type: cell-based; design: scale not given: the % may be the effect or the level left; summary of the method: as §1
[5] = biological target: T2, Neuronal acetylcholine receptor; alpha4/beta2 (Rattus norvegicus); experiment: Noncompetitive inhibition of nicotine-induced rat alpha4beta2 nAChR transfected in HEK293 cells assessed as stimulation of membrane potential at 1 uM after 10 mins by fluorescence assay; assay type: cell-based; design: scale not given: the % may be the effect or the level left; summary of the method: as §1
[6] = biological target: T2, Neuronal acetylcholine receptor; alpha4/beta2 (Rattus norvegicus); experiment: Inverse agonist activity at nicotine-induced rat alpha4beta2 nAChR activation transfected in HEK293 cells; assay type: cell-based
[7] = biological target: T2, Neuronal acetylcholine receptor; alpha4/beta2 (Rattus norvegicus); experiment: Noncompetitive inhibition of nicotine-induced rat alpha4beta2 nAChR transfected in HEK293 cells assessed as stimulation of membrane potential after 10 mins by fluorescence assay; assay type: cell-based; summary of the method: as §1
[8] = biological target: T2, Neuronal acetylcholine receptor; alpha4/beta2 (Rattus norvegicus); experiment: Noncompetitive inhibition of nicotine-induced rat alpha4beta2 nAChR transfected in HEK293 cells assessed as stimulation of membrane potential at 0.3 uM after 10 mins by fluorescence assay; assay type: cell-based; design: scale not given: the % may be the effect or the level left; summary of the method: as §1
[9] = biological target: T3, Neuronal acetylcholine receptor; alpha3/beta4 (Rattus norvegicus) (UniProt P04757+P12392); experiment: Antagonist activity at rat alpha3beta4 nAChR transfected in HEK293 cells assessed as inhibition of nicotine-induced membrane potential stimulation at 10 uM after 10 mins by fluorescence assay; assay type: cell-based; summary of the method: as §1
[10] = biological target: T2, Neuronal acetylcholine receptor; alpha4/beta2 (Rattus norvegicus); experiment: Agonist activity at rat alpha4beta2 nAChR transfected in HEK293 cells assessed as change in membrane potential measured every 3 secs for 120 secs by fluorescence assay; assay type: cell-based
Summary of the method: (§3)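 Membrane potential read with blue potentiometric dye on a FlexStation. Transfected HEK cells were seeded at 4000/well one day ahead, washed, then loaded with dye in HBSS containing 20 mM HEPES, pH 7.4, for 30 min at 37 °C. Compound was then dispensed automatically and fluorescence (ex 530, em 550–580) recorded every 3 s for 120 s.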

[11] = biological target: T3, Neuronal acetylcholine receptor; alpha3/beta4 (Rattus norvegicus); experiment: Agonist activity at rat alpha3beta4 nAChR transfected in HEK293 cells assessed as change in membrane potential measured every 3 secs for 120 secs by fluorescence assay; assay type: cell-based; summary of the method: as §3
[12] = biological target: Nicotinic acetylcholine receptor alpha3/beta4/alpha5 (Homo sapiens, UniProt P30532+P30926+P32297); experiment: Binding affinity to alpha3beta4alpha5 nAChR (unknown origin); assay type: protein-complex assay
Sequence of Nicotinic acetylcholine receptor alpha3/beta4/alpha5 (P30926 whole entry): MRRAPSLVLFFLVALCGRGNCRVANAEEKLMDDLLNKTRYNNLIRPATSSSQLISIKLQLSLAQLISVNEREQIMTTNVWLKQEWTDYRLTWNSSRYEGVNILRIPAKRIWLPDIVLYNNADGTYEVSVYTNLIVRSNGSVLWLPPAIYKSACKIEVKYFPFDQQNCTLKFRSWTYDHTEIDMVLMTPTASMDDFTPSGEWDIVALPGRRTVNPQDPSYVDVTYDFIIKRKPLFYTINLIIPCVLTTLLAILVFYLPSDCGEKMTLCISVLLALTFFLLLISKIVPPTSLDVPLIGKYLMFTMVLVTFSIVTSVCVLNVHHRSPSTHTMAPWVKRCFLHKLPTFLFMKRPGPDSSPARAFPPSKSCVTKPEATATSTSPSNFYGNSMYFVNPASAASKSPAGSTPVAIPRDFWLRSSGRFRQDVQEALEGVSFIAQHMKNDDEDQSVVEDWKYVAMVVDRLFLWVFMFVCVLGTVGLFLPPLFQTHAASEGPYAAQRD
Sequence of Nicotinic acetylcholine receptor alpha3/beta4/alpha5 (P32297 whole entry): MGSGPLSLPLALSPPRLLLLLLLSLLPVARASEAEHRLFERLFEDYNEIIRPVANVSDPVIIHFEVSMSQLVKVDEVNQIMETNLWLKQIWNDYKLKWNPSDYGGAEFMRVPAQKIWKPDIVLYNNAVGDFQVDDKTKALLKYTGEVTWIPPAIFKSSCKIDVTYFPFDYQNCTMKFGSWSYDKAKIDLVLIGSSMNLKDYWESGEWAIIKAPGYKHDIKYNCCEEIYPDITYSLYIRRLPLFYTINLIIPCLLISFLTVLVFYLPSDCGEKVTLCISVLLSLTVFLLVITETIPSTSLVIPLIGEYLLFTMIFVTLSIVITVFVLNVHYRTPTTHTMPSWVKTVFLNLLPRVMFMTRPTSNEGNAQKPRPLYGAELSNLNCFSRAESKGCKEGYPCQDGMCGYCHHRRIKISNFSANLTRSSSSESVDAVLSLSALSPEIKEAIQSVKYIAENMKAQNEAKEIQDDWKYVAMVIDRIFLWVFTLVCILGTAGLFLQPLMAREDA
Sequence of Nicotinic acetylcholine receptor alpha3/beta4/alpha5 (P30532 whole entry): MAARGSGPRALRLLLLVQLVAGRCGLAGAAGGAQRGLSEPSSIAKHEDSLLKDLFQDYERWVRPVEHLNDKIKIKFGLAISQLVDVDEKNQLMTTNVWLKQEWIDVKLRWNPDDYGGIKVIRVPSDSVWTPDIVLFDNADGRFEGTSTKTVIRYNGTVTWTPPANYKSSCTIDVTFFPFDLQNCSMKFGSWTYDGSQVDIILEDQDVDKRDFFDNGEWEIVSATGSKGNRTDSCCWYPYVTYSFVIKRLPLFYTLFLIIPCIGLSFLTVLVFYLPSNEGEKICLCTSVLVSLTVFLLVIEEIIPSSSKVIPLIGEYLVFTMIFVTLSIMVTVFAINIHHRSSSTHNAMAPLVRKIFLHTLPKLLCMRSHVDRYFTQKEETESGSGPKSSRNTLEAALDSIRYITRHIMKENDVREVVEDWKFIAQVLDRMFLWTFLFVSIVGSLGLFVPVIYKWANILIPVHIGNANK

`N=C1NC[C@H](CCCCN2C[C@H](Cc3ccc4ccccc4c3)N(CCc3cccc(Br)c3)C2=N)N1CCc1ccc(Cl)c(Cl)c1` was tested, and the Selectivity ratio (HEK293) was 0.8.

For `CC(C)(C)C1CCC(CN2C(=N)N(CCCC[C@H]3CNC(=N)N3CCc3cccc(F)c3)C[C@H]2CC2CCCCC2)CC1` (stereo partly drawn), the Ratio Ki (Rattus norvegicus) was 24 and the Selectivity ratio (HEK293) was 25.9.

In the case of `CC(C)CCCN1C(=N)NC[C@@H]1CCCCN1C[C@@H](CC2CCCCC2)N(CC2CCC(C(C)(C)C)CC2)C1=N` (stereo partly drawn), the Selectivity ratio (HEK293) was 21.2.

For `CC(C)(C)C1CCC(CN2CCN(CCCC[C@@H]3CNC(=N)N3CCc3cccnc3)C2=N)CC1` (stereo partly drawn), the Ratio Ki (Rattus norvegicus) was 23, the pIC50 [1] was 5.53 and the pKi [2] was 5.65. It also gave a pKi [3] of 4.28.

With `CCCCCCCN1C(=N)NC[C@@H]1CCCCN1C[C@@H](CC2CCCCC2)N(CC2CCC(C(C)(C)C)CC2)C1=N` (stereo partly drawn) the Selectivity ratio (HEK293) was 13.2.

`CCCCCCCN1C(N)=NC[C@@H]1CCCCN1C[C@@H](CC2CCCCC2)N(CCc2cccc(Br)c2)C1=N` was tested, and the pKi [2] was 5.55 and the pKi [3] was 4.63.

With `N=C1NC[C@H](CCCCN2C[C@@H](Cc3ccccc3)N(CCc3cccc(Br)c3)C2=N)N1CCc1cccc(F)c1` the Selectivity ratio (HEK293) was 10.1.

With `CCCCCCCN1C(N)=NC[C@@H]1CCCCN1C[C@@H](Cc2ccccc2)N(CC2CCC(C(C)(C)C)CC2)C1=N` (stereo partly drawn) the pKi [2] was 5.57 and the pKi [3] was 4.26.

`N=C1N(CCCC[C@H]2CN=C(N)N2CCc2cccc(F)c2)C[C@@H](Cc2ccccc2)N1CCc1cccc(Br)c1` was tested, and the pKi [2] was 5.74 and the pKi [3] was 4.69.

Work on `CC(C)(C)C1CCC(CN2CCN(CCCC[C@H]3CN=C(N)N3CCc3cccnc3)C2=N)CC1` (stereo partly drawn) yielded a pIC50 [1] of 5.55, a pKi [2] of 6.36 and a pKi [3] of 4.56.

For `N=C1N(CCCC[C@H]2CN=C(N)N2CCc2ccc(Cl)c(Cl)c2)C[C@H](Cc2ccc3ccccc3c2)N1CCc1ccc(Br)cc1`, the pKi [2] was 5.51 and the pKi [3] was 5.57.

For `CC(C)(C)C1CCC(CN2C(=N)N(CCCC[C@H]3CNC(=N)N3CCc3cccnc3)C[C@H]2Cc2ccccc2)CC1` (stereo partly drawn), the Activity [4] was 0%, the Activity [5] was 38% and the Ratio Ki (Rattus norvegicus) was 478. For the same compound, the Activity [6] was “Active”, the inhibition [7] was “Dose-dependent effect” and the Activity [8] was 83%. The inhibition [9] was 50%, the Activity [10] was “inactive” and the Activity [11] was “inactive”. For the same compound, the pKi [12] was 5.04, the pIC50 [1] was 6.29 and the Selectivity ratio (HEK293) was 20. For the same compound, the pKi [2] was 6.93 and the pKi [3] was 4.25.

With `CC(C)CCCN1C(N)=NC[C@@H]1CCCCN1C[C@@H](Cc2ccccc2)N(CC2CCC(C(C)(C)C)CC2)C1=N` (stereo partly drawn) the pKi [2] was 5.64 and the pKi [3] was 4.16.

In the case of `CC(C)(C)C1CCC(CN2C(=N)N(CCCC[C@H]3CNC(=N)N3CCc3cccnc3)C[C@@H]2CC2CCCCC2)CC1` (stereo partly drawn), the Ratio Ki (Rattus norvegicus) was 128.

`CCCCCCCN1C(=N)NC[C@@H]1CCCCN1C[C@@H](Cc2ccccc2)N(CCc2cccc(Br)c2)C1=N` showed a Selectivity ratio (HEK293) of 4.8, a pKi [2] of 5.60 and a pKi [3] of 4.84.

Compound `N=C1NC[C@H](CCCCN2C[C@@H](CC3CCCCC3)N(CCc3cccc(Br)c3)C2=N)N1CCc1cccc(F)c1` has a Selectivity ratio (HEK293) of 4.8.

In the case of `CCCCCCCN1C(=N)NC[C@@H]1CCCCN1C[C@@H](CC2CCCCC2)N(CCc2cccc(Br)c2)C1=N`, the Selectivity ratio (HEK293) was 7.2.

`N=C1N(CCCC[C@H]2CN=C(N)N2CCc2ccc(Cl)c(Cl)c2)C[C@@H](Cc2ccc3ccccc3c2)N1CCc1ccc(Cl)c(Cl)c1` was tested, and the pKi [2] was 4.32 and the pKi [3] was 3.46.

`CC(C)CCCN1C(N)=NC[C@@H]1CCCCN1C[C@@H](CC2CCCCC2)N(CCc2cccc(Br)c2)C1=N` showed a pKi [2] of 5.48 and a pKi [3] of 4.43.

With `N=C1N(CCCC[C@H]2CN=C(N)N2CCc2ccc(Cl)c(Cl)c2)C[C@H](Cc2ccc3ccccc3c2)N1CCc1ccc(Cl)c(Cl)c1` the pKi [2] was 3.74 and the pKi [3] was 4.00.

In the case of `CC(C)CCCN1C(=N)NC[C@@H]1CCCCN1C[C@@H](Cc2ccccc2)N(CCc2cccc(Br)c2)C1=N`, the Selectivity ratio (HEK293) was 17.5, the pKi [2] was 5.59 and the pKi [3] was 4.32.

`CC(C)(C)C1CCC(CN2C(=N)N(CCCC[C@H]3CNC(=N)N3CCc3cccnc3)C[C@H]2CC2CCCCC2)CC1` (stereo partly drawn) gave a Ratio Ki (Rattus norvegicus) of 176.
